High-throughput results (PubChem)
In the library only some 4% were active in any assay of this set; here they are far more common.
Statin myotox sup: suppressors of simvastatin-induced myotoxicity in C2C12 myotubes | rescue of ATP level, % at 7.49 µM | hit rate 0.78% among 330,000 | ATP luminescence, 48 h; scaled: DMSO 0, geranylgeraniol control 100;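 active = mean ATP rescue above about 67%, or every replicate alone reaching that limit, limit read from the data, passing the limit was not always enough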;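 note: myotubes were challenged with 10 µM simvastatin during compound exposure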
rRNA inh HTS: selective bacterial rRNA inhibition in E. coli. hit rate 1.6% among 350,000. GFP signal change (wild-type ribosome), % (test concentration not listed). E. coli WT GFP vs humanized-ribosome RFP mutants, fluorescence, 24 h; hits give low values; DMSO median 0, no signal -100;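 active = significant combined selectivity score with lowered wild-type GFP, culture density cut under 30%, mutant RFP and density less affected; inactive = any of these conditions unmet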
SIRT5 block: blocks human SIRT5 desuccinylation of peptide; Q9NXA8; Purified SirT5, succinyl-peptide AMC, trypsin-coupled fluorescence; inhibition, % at 15 µM; hit rate 1.1% among 330,000; in the data active = inhibition above about 15%
FGF22 binding: binders of recombinant human FGF22 by thermal shift; activity (Tm shift, normalised), % at 9.99 µM; hit rate 1.5% among 340,000; SYPRO orange fluorescence; percent of sucrose octasulfate shift, DMSO zero;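 active = mean Tm shift, scaled 0 neutral to 100 positive control, at about 1.3% or above, every replicate too, limit read from the data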
E-selectin induc: E-selectin induction on HUVECs; hit rate 0.37% among 260,000; activation, % at 7.58 µM; HUVEC E-selectin immunofluorescence imaging; normalized: neutral wells 0, TNF-alpha wells 100; P16581;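 active = mean E-selectin-positive cell signal at least 10% of the positive control, reached in at least 60% of replicates, without over 20% cell loss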
Target sequence (P16581 whole entry, looked up): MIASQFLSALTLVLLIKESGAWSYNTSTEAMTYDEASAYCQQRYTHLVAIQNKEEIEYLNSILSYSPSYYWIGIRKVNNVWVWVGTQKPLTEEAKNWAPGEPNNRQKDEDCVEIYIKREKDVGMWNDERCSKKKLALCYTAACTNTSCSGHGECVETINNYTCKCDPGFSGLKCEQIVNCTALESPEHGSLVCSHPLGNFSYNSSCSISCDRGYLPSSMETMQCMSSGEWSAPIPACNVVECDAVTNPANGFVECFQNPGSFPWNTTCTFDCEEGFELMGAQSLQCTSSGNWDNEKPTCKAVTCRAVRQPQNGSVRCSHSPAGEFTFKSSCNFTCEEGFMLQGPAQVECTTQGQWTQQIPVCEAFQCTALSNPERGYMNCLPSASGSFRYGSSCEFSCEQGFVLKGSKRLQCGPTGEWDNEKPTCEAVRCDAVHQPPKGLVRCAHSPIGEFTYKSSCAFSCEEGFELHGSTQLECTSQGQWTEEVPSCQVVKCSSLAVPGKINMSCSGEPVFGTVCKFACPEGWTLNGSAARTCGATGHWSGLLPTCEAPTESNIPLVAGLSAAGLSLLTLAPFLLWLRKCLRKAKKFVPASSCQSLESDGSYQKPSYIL
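Test system: HUVEC; input: 3,000 HUVEC/well; measured by: immunofluorescence imaging; read-out: % PE-positive cells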
FN deposit inh: fibronectin deposition inhibition; AH1F fibroblasts, Alexa488-fibronectin deposition fluorescence, overnight; inhibition, % at 12.6 µM; hit rate 0.086% among 350,000;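 active = mean inhibition across replicates of 30% or more, regardless of how many single replicates reach that level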
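test system = AH1F fibroblasts assembling fluorescent fibronectin matrix | quantity = 10000 AH1F cells per well | buffer or medium = DMEM plus 2% serum, read in PBS | doses = single dose, pinned | incubation = 1 h cell attachment, overnight exposure to compound and label | detection = fluorescence at 485 nm excitation, 525 nm emission | read-out basis = inhibition from reduced deposited-fibronectin fluorescence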
Of the large screens only hits and unclear results are named; the others gave an inactive call; ! = not active in a repeat.

O=C(Nc1ccccc1)Nc1cc(Cl)cc(Cl)c1	none (no result: rRNA inh HTS, SIRT5 block, FGF22 binding, E-selectin induc, FN deposit inh)
CO[C@@H]1CN(C)C(=O)c2cc(NC(=O)c3ccc(F)cc3)ccc2OC[C@@H](C)N(C(C)=O)C[C@H]1C	none
COc1ccc(S(=O)(=O)N(C)C[C@@H]2Oc3ncc(C#CCN(C)C)cc3C(=O)N([C@H](C)CO)C[C@@H]2C)cc1	SIRT5 block 21
CCOC(=O)Cn1c(Br)nc2c1c(=O)[nH]c(=O)n2C	none (no result: rRNA inh HTS, SIRT5 block, FGF22 binding, E-selectin induc)
O=C(O)C[C@@H]1C[C@H]2c3cc(NC(=O)C4CCC4)ccc3O[C@H]2[C@H](CO)O1	none (no result: FN deposit inh)
O=Cc1c(Cl)[nH]c(=O)n1-c1ccccc1	none (no result: Statin myotox sup, E-selectin induc)
O=S(=O)(Nc1cccc(S(=O)(=O)N2CCOCC2)c1)c1ccc(Cl)s1	FGF22 binding 43
COc1ccc(N2CCN(Cc3nc(-c4ccccc4)no3)CC2)cc1	rRNA inh HTS -19 (no result: Statin myotox sup)
Cc1cccc(C)c1NC(=S)Nc1ccc(Cl)c(Cl)c1	FGF22 binding 43 (no result: E-selectin induc)
CCOc1ccc(/C=C2\SC(=S)N(CCC(=O)O)C2=O)cc1	rRNA inh HTS -27 (no result: Statin myotox sup, FGF22 binding, E-selectin induc)
Cc1noc(C)c1S(=O)(=O)Nc1ccc2c(c1)C(=O)N([C@H](C)CO)C[C@H](C)[C@@H](CN(C)Cc1ccc(Oc3ccccc3)cc1)O2	none (no result: FN deposit inh)
C[C@@H]1CCCCO[C@H](CN(C)CC2CCCCC2)[C@@H](C)CN([C@H](C)CO)C(=O)c2cc(NC(=O)Nc3ccc4c(c3)OCO4)ccc2O1	none (no result: FN deposit inh)
C[C@@H]1CN([C@@H](C)CO)C(=O)c2cc(NC(=O)Nc3ccc4c(c3)OCO4)ccc2O[C@@H](C)CCCCO[C@@H]1CN(C)C(=O)CCCN(C)C	none (no result: Statin myotox sup, SIRT5 block)
COCC(=O)N1[C@H](CO)[C@@H](c2ccccc2)[C@@H]1CNC(=O)c1ccccn1	SIRT5 block 15
O=S(=O)(c1cccc(NC(=S)N2CCN(c3ccc(F)cc3)CC2)c1)C(F)F	SIRT5 block 30 (no result: Statin myotox sup, E-selectin induc)
O=C(CSc1ncn[nH]1)c1cccc([N+](=O)[O-])c1	E-selectin induc 38 (no result: Statin myotox sup)
CCC(=O)/C=C1/Sc2ccc(OC)cc2N1CCO	FGF22 binding 43 (no result: Statin myotox sup, E-selectin induc)
O=C(Nc1ccc(Cl)cc1)Nc1ccc(-c2cnco2)cc1	rRNA inh HTS -22
CCOC(=O)N1CCN(C(=O)CN(Cc2ccccc2)S(=O)(=O)c2ccc(OC)c(Cl)c2)CC1	Statin myotox sup 123 (no result: rRNA inh HTS, SIRT5 block, FGF22 binding, E-selectin induc)
Fc1ccc(-n2c(-c3cccs3)nc3nc4ccccc4nc32)cc1	E-selectin induc 36 (no result: Statin myotox sup, rRNA inh HTS, SIRT5 block, FGF22 binding)
C/C=C/c1cnc2c(c1)C(=O)N([C@H](C)CO)C[C@H](C)[C@H](CN(C)S(=O)(=O)c1ccccc1)O2	none
C[C@H]1CN([C@@H](C)CO)C(=O)c2cc(C#CC3CCCCC3)cnc2O[C@@H]1CN(C)S(=O)(=O)c1cccc(F)c1	SIRT5 block 27
CCOc1ncccc1C(=O)Nc1ccc(F)c(Cl)c1	none (no result: Statin myotox sup, E-selectin induc)
O=C(c1ccco1)N(CCCN1CCOCC1)c1nc(-c2ccc(F)cc2)cs1	rRNA inh HTS -33 (no result: E-selectin induc, FN deposit inh)
COc1cccc(C(=O)Oc2ccc(/C=N/NC(=O)c3ccncc3)cc2OC)c1	SIRT5 block 21.2 (no result: E-selectin induc)
Cc1cc(C)n2nc(C(=O)Nc3ccc4c(c3)CCC4)nc2n1	SIRT5 block 15.0
CCN(C[C@H]1N[C@@](C)(C(=O)OC)[C@H]2C(=O)N(C)C(=O)[C@@H]12)C(=O)c1ccc(C)cc1	none
CN1c2ccc(Br)cc2[C@H]2[C@H](CCN2S(=O)(=O)c2cccc(F)c2)[C@H]1CO	none (no result: SIRT5 block)
CN(C)C(=O)C[C@@H]1CC[C@@H]2[C@H](COC[C@H](O)CN2CC2CCCC2)O1	none
C#CCOc1ccc(/C=N/NC(=O)c2cccnc2)cc1OCC	none
O=C(Nc1cscc1S(=O)(=O)c1ccc(Cl)cc1)c1ccccc1Cl	none (no result: E-selectin induc)
Cc1nn(C)c(C)c1S(=O)(=O)NCc1cccs1	Statin myotox sup 82 (no result: rRNA inh HTS, SIRT5 block, FGF22 binding, E-selectin induc, FN deposit inh)
